Results: publication PMC2906681 (Biochemical pharmacology, 2010)
Substitutions are numbered along the chain they refer to.

Key:
Shp1 = details: cited from earlier work
most of other PTPs = details: cited from earlier work
ISRE-luciferase reporter = assay: ISRE luciferase reporter assay in HT-29 cells; assay type: cell-based
In short: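 HT-29 cells (5 × 10^5 per well) were co-transfected by lipofection with 1.6 µg pISRE-Luc and 0.4 µg β-gal plasmids. They were then stimulated with 50 U/ml IFN-γ for 6 h or left unstimulated. Luciferase was normalized to β-galactosidase activity; two duplicate experiments (n = 4).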

HT-29 cells = assay: Cell growth assay; assay type: cell-based; details: for fraction of inhibition: 4 days
In short: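 HT-29 cells at 1,000 cells/well, in triplicate, in RPMI1640/10% FBS with IFN-γ (100 U/ml) and/or test compound or vehicle. Compound volume kept ≤0.1% of total. Incubated 4 days at 37 °C/5% CO2. Relative viable cell number was read by CellTiterGlo luminescence. Synergism of the two agents was calculated with the Bliss definition.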

[1] = target: T1, His-tagged Shp2 (amino acids 1–525) (Homo sapiens, UniProt Q06124); assay: Surface plasmon resonance; details: SPR, 1:1 binding model
T1 sequence (Q06124 1-525): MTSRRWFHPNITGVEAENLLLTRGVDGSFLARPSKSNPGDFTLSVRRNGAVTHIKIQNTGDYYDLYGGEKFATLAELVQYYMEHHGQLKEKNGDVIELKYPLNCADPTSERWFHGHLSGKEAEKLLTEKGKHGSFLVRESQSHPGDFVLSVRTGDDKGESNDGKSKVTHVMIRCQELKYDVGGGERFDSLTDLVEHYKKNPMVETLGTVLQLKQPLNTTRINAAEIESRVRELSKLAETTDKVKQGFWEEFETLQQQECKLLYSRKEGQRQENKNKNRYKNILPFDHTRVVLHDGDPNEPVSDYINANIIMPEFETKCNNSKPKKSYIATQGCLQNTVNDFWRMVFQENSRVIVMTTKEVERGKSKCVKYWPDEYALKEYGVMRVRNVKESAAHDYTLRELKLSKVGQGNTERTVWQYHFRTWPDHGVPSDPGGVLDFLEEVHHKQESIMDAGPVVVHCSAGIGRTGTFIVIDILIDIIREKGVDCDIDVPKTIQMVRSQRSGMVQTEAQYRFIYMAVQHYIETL

[2] = target: T2, non-fusion Shp2 PTP protein (Homo sapiens, UniProt Q06124); assay: Enzyme kinetics analysis of Shp2 PTP inhibition; assay type: biochemical; details: Lineweaver-Burk, AIC comparison
T2 sequence (Q06124 247-517 limits assumed): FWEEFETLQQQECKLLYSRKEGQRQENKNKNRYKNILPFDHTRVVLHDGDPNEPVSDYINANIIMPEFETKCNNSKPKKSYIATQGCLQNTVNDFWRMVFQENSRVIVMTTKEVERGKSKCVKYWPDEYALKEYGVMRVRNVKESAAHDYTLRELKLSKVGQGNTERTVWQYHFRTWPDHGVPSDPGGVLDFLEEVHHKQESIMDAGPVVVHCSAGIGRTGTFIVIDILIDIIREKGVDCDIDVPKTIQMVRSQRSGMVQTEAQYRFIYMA

Shp2 [3] = target: T3, Shp2 (Homo sapiens, UniProt Q06124); assay: Cell-based Shp2 inhibition assays
T3 sequence (Q06124 1-593): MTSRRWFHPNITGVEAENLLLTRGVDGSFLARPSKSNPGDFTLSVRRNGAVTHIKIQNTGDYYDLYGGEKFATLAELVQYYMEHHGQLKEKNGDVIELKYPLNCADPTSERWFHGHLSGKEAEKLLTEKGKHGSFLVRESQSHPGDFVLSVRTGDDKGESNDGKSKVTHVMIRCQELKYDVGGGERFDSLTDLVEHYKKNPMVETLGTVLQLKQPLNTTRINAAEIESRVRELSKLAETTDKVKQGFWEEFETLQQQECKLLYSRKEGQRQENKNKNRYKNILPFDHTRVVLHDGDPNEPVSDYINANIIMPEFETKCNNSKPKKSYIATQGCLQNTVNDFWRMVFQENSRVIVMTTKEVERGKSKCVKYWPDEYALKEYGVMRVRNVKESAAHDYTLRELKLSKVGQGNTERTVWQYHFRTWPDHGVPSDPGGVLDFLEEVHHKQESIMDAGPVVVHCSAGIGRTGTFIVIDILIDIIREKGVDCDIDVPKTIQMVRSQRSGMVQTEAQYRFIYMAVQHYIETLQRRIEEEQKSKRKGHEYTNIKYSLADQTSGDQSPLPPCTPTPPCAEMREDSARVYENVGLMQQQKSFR

TF-1/Shp2^E76K cells [4] = assay: Fluorescence uptake assay; assay type: in vitro ADME; details: 5 h incubation, ex/em 485/535 nm
In short: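 TF-1/Shp2E76K cells (6 × 10^5 in 1 ml RPMI1640/10% FBS) were incubated 5 h at 37 °C/5% CO2 with test compound or DMSO. Fluorescence (485/535 nm) was read in the whole suspension, then in cell-free medium (supernatant plus washes) and in twice-washed pellets. Fraction totals were expressed relative to the 100 µM suspension, set as 100%. Two duplicate experiments (n = 4).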

cells = assay: Confocal laser scanning microscopy of compound uptake; assay type: in vitro ADME; details: 25 µM, 3 h
In short: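 TF-1/Shp2E76K cells grown in glass-bottom dishes were exposed to test compound at 25 µM for 3 h, then Hoechst 33342 (5 µg/ml) was added. Internal confocal sections were imaged with a 63X/1.40NA oil objective (2,520×), using 458 nm argon and 405 nm diode excitation with tunable emission filters. Compound fluorescence was viewed green.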

Shp2 [5] = target: T3, Shp2; assay: EGF-stimulated Shp2 PTP activity in immune complexes from MDA-MB-468 cells; assay type: cell-based; details: EGF 50 ng/ml 10 min
In short: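 Sub-confluent MDA-MB-468 cells were serum-starved 18 h in DMEM/0.1% BSA, pretreated overnight with test compound (20 or 100 µM), then EGF-stimulated (50 ng/ml, 10 min). Lysate (0.2 mg, Hepes pH 7.4 PTP lysis buffer) was immunoprecipitated with anti-Shp2/protein G for 2 h at 4 °C and washed. Complexes were reacted with 50 µM DiFMUP for 20 min at room temperature, and DiFMU fluorescence was read. Pellets were immunoblotted for Shp2. Two experiments, duplicates.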

Shp2^E76K = target: T4, Shp2^E76K (Homo sapiens, UniProt Q06124, E76K); assay: Shp2^E76K PTP activity in immune complexes from TF-1/Shp2^E76K cells; assay type: cell-based; details: GM-CSF-free medium
T4 sequence (Q06124 1-593 E76K): T3 sequence (Q06124 1-593) with E76K
In short: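 TF-1/Shp2E76K cells were treated in GM-CSF-free RPMI1640/10% FBS with test compound at various concentrations. Flag-Shp2E76K was immunoprecipitated with anti-Flag M2/protein G (0.2 mg lysate, 2 h, 4 °C) and washed. Complexes were incubated with 50 µM DiFMUP for 20 min at room temperature, and fluorescence was measured. Part of each immunoprecipitate was blotted for Shp2. Two experiments.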

TF-1/Shp2^E76K cells [6] = assay: Cell growth assay; assay type: cell-based
In short: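 TF-1/Shp2E76K cells were plated at 1,000 cells/well in triplicate in RPMI1640/10% FBS without GM-CSF, with test compound. The compound volume was ≤0.1% of the total. Cells were incubated 4 days at 37 °C/5% CO2, then relative viable cell number was read with CellTiterGlo. Data came from two triplicate experiments.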

[7] = target: T5, GST-Shp2 PTP domain protein (Homo sapiens, UniProt Q06124); assay: In vitro Shp2 PTP activity inhibition assay; assay type: biochemical
T5 sequence (Q06124 247-517 limits assumed): T2 sequence (Q06124 247-517 limits assumed)

[8] = test system: paxillin dephosphorylation; assay: EGF-induced paxillin tyrosine dephosphorylation in MDA-MB-468 cells; assay type: cell-based; details: 20 µM, 2 h; EGF 50 ng/ml 10 min
In short: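 Serum-starved MDA-MB-468 cells received test compound (20 µM, 2 h) and/or EGF (50 ng/ml, 10 min). Cells were lysed on ice in Tris buffer (pH 7.5) containing Na3VO4, NaF, pyrophosphate and protease inhibitors. Paxillin was immunoprecipitated, resolved by SDS-PAGE and immunoblotted with anti-phosphotyrosine and anti-paxillin antibodies.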

Erk1/2 activation = assay: EGF-stimulated Erk1/2 activation in MDA-MB-468 cells; assay type: cell-based; details: 0–20 µM tested, EGF 2 ng/ml 5 min
In short: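 Serum-starved MDA-MB-468 cells were pretreated with test compound (0–20 µM), then stimulated with EGF (2 ng/ml, 5 min). Cleared lysates were immunoblotted for dual-phosphorylated Erk1/2 and total Erk1/2.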

MDA-MB-468 cells = assay: Transwell cell migration assay; assay type: cell-based; details: EGF 10 ng/ml, 16 h
pErk1/2 and Bcl-XL = pErk1/2 and Bcl-XL immunoblotting in TF-1/Shp2^E76K cells; assay type: cell-based; details: concentration-dependent
TF-1/Shp2^E76K cells [9] = assay: EB/AO staining apoptosis assay; assay type: cell-based; details: 3 days, base level 4.2%
[10] = test system: STAT1 tyrosine phosphorylation; assay: IFN-γ-stimulated STAT1 tyrosine phosphorylation in HT-29 cells; assay type: cell-based; details: 20 µM, 2 h pre-treatment, IFN-γ 20 U/ml
p21 = p21 expression in HT-29 cells; assay type: cell-based; details: 12.5 µM with IFN-γ, 24 h, versus IFN-γ alone
In short: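 HT-29 cells were treated 24 h with IFN-γ at indicated amounts, with or without test compound at 12.5 µM. Cell lysates were immunoblotted for p21, with β-actin as loading reference.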

Question: With `O=C1C(=NNc2ccc(S(=O)(=O)O)cc2)C(c2ccc([N+](=O)[O-])cc2)=NN1c1ccccc1` [PHPS1, phenylhydrazonopyrazolone sulfonate 1] as the compound, how does the “selectivity against Shp1” value (Shp1) read?
Answer: 14 fold

Question: And the “selectivity against most of other PTPs” value (most of other PTPs)?
Answer: > 10

Question: Which “Shp1 inhibition compared with Shp2” value (Shp1) does the source give for `O=C(O)c1cc(O)c(=O)c2c(O)c(O)ccc2c1` [DCA, 7-deshydroxypyrogallin-4-carboxylic acid] here?
Answer: same potency

Question: For “IFN-γ: interferon-γ, cytokine used to stimulate STAT1 signaling in HT-29 cells”, which “activation of ISRE luciferase activity” value (ISRE-luciferase reporter; IFN-γ 50 U/ml alone, 6 h) is on record?
Answer: 26%

Question: And the fraction of inhibition (HT-29 cells; IFN-γ 100 U/ml alone)?
Answer: 0.18

Question: Which “association rate Ka” value [1] does the source give for `O=C1Nc2ccc(S(=O)(=O)NCc3ccc(F)cc3)cc2/C1=N/Nc1cccc(C(=O)O)c1` [SPI-112, (Z)-3-(2-(5-(N-(4-fluorobenzyl)sulfamoyl)-2-oxoindolin-3-ylidene)hydrazinyl)benzoic acid] here?
Answer: 22400 M⁻¹ s⁻¹

Question: And the “best fitted inhibition model” value [2]?
Answer: competitive inhibition model

Question: What about the “activity in cell-based Shp2 inhibition assays” value (Shp2 [3]) of the same compound?
Answer: no detectable activity

Question: And the “fluorescent signal associated with the cell pellets” value (TF-1/Shp2^E76K cells [4])?
Answer: only trace amount

Question: What about the “green fluorescence in confocal images of internal sections of cells” value (cells) of the same compound?
Answer: did not have green fluorescence

Question: What about the “effect on EGF-stimulated Shp2 PTP activity” value (Shp2 [5]; 100 µM pre-treatment overnight) of the same compound?
Answer: did not affect

Question: And the “Shp2^E76K PTP activity in treated cells” value (Shp2^E76K)?
Answer: no decrease

Question: What about the “effect on viable cells” value (TF-1/Shp2^E76K cells [6]; GM-CSF-free medium, 4 days) of the same compound?
Answer: did not affect

Question: Which IC50 [7] does the source give for `COC(=O)c1cccc(N/N=C2\C(=O)Nc3ccc(S(=O)(=O)NCc4ccc(F)cc4)cc32)c1` [SPI-112Me, (Z)-3-(2-(5-(N-(4-fluorobenzyl)sulfamoyl)-2-oxoindolin-3-ylidene)hydrazinyl)benzoic acid methyl ester] here?
Answer: > 100 µM

Question: What about the “fluorescent signal associated with the cell pellets” value (TF-1/Shp2^E76K cells [4]) of the same compound?
Answer: substantial amount

Question: And the “green fluorescence in confocal images of internal sections of cells” value (cells)?
Answer: readily detectable

Question: What about the “reduction of EGF-stimulated Shp2 PTP activity” value (Shp2 [5]; 20 µM pre-treatment overnight) of the same compound?
Answer: 77%

Question: What about the “effect on EGF-induced paxillin tyrosine dephosphorylation” value [8] of the same compound?
Answer: prevented

Question: And the “concentration at which inhibition of EGF-stimulated pErk1/2 signal was observed” value (Erk1/2 activation)?
Answer: 10 µM

Question: What about the “reduction of EGF-stimulated cell migration” value (MDA-MB-468 cells; 12.5 µM) of the same compound?
Answer: 62%

Question: And the “effect on EGF-stimulated cell migration” value (MDA-MB-468 cells; 25 µM)?
Answer: completed blocked

Question: And the “Shp2^E76K PTP activity in treated cells” value (Shp2^E76K)?
Answer: lower Shp2^E76K PTP activity

Question: And the “amounts of pErk1/2 and Bcl-XL” value (pErk1/2 and Bcl-XL)?
Answer: reduced

Question: What about the IC50 (TF-1/Shp2^E76K cells [6]; 96 h, read-out: concentration giving a 50% decrease in viable cells) of the same compound?
Answer: 10 µM

Question: What about the apoptotic cells (TF-1/Shp2^E76K cells [9]; 12.5 µM) of the same compound?
Answer: 9.3%

Question: What about the apoptotic cells (TF-1/Shp2^E76K cells [9]; 25 µM) of the same compound?
Answer: 18.8%

Question: And the “effect on IFN-γ-stimulated STAT1 tyrosine phosphorylation” value [10]?
Answer: increased amount of tyrosine-phosphorylated STAT1

Question: What about the “activation of ISRE luciferase activity” value (ISRE-luciferase reporter; 10 µM SPI-112Me plus IFN-γ 50 U/ml) of the same compound?
Answer: 54%

Question: And the “activation of ISRE luciferase activity” value (ISRE-luciferase reporter; 25 µM SPI-112Me plus IFN-γ 50 U/ml)?
Answer: 98%

Question: What about the p21 expression (p21) of the same compound?
Answer: higher levels of p21

Question: What about the fraction of inhibition (HT-29 cells; 6.25 µM SPI-112Me alone) of the same compound?
Answer: 0.32

Question: And the fraction of inhibition (HT-29 cells; 6.25 µM SPI-112Me plus IFN-γ 100 U/ml)?
Answer: 0.57

Question: What about the fraction of inhibition (HT-29 cells; 12.5 µM SPI-112Me alone) of the same compound?
Answer: 0.71

Question: What about the fraction of inhibition (HT-29 cells; 12.5 µM SPI-112Me plus IFN-γ 100 U/ml) of the same compound?
Answer: 0.84

Question: And the “combination effect with IFN-γ on inhibition of cell growth (Bliss)” value (HT-29 cells; IFN-γ 100 U/ml plus SPI-112Me)?
Answer: synergistic
